hDAT+cocaine = human DAT dopamine uptake with cocaine, either direction | Q01959 | LLC-PK1 hDAT cells, [14C]-dopamine uptake with cocaine IC80; actives deviate in either direction | 1.3% of 110,000 active | B-score at 10 µM;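 active = Z score or B-score, a plate-position-corrected score, falls beyond the plate's 99.7% confidence bounds, in either direction; inactive = both scores lie inside the 99.7% bounds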
Target sequence (Q01959 whole entry, looked up): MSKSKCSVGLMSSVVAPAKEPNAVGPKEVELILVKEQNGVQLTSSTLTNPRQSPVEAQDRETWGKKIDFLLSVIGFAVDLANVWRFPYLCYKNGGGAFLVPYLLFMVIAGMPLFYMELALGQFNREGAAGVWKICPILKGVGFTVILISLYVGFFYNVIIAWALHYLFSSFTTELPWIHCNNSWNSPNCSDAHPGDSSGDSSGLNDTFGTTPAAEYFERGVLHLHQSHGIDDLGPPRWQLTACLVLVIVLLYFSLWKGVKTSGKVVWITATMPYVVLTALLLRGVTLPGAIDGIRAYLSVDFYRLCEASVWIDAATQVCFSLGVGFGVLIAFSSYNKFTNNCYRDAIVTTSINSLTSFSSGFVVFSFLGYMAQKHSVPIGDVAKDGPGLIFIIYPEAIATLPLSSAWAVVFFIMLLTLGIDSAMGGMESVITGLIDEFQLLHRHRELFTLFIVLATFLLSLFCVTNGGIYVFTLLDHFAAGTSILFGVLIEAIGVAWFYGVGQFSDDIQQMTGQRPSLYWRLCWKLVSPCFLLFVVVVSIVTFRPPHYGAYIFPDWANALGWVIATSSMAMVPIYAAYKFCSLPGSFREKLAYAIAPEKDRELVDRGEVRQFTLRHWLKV
MMP-13 inhibitor = blocks human MMP13 activity | P45452 | MMP-13 fTHP FRET cleavage, Mca fluorescence | inhibition, % at 4 µM | 0.07% of 65,000 active;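 active = inhibition above the mean of compound-free control plate wells plus 3 SD, cut at about 14% in these data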
AP ELISA ortho = orthogonal test for alternative complement pathway inhibitors. Human serum alternative complement pathway, LPS-coated ELISA, C3 deposition; tested in compound mixtures. inhibition, % at 5 µM. 0.08% of 62,000 active. AID 1235;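 active = inhibition above 30% in each of the two pooled mixtures holding the compound, so the lower value exceeds 30%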
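Assay system: Human serum alternative complement pathway, C3 deposition on LPS-coated wells | Incubation: 1 h serum-compound exposure at 37 °C | Doses: 5 µM per compound in ten-compound mixtures | Read-out: Percent inhibition | Technique: ELISA with HRP anti-human C3 antibody, TMB substrate, absorbance 450 nm | Replication: Two pool placements per compound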
Calb biofilm kill = kills Candida albicans biofilms | C. albicans biofilm + clotrimazole, Alamar Blue | inhibition, % at 6 µM | 0.14% of 85,000 active;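 active = inhibition above 20%; inactive = inhibition below 20%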;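 also: preformed 24 hr biofilms exposed to compound for 48 hr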
D1 allo mod = allosteric modulators of human D1 dopamine receptor. P21728. HEK293 D1, CRE-luciferase, dopamine EC30 potentiation; actives deviate in either direction. B-score at 10 µM. 5.9% of 58,000 active;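 active = luminescence count or its row- and column-corrected plate score outside the 99.7% band of the plate's sample wells, on either side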
D1 mod confirm = confirmation of human D1 dopamine receptor allosteric modulators; shares compounds with D1 allo mod; HEK293 D1 CRE-luciferase, dopamine EC30 potentiation; active compounds read high; luminescence at 10 µM; 88% of 2,200 active;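 active = luminescence in either of two replicates above the same-plate mean plus 3 SD of the low-dose dopamine control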
D1 ag no DA = secondary test of D1 modulators: activity without dopamine; HEK293 D1 CRE-luciferase, luminescence, no dopamine; active compounds read high; 0.8% of 1,900 active; AID 646; shares compounds with D1 allo mod; luminescence at 10 µM; in the data active = luminescence above about 3900
Isoprot counter = isoproterenol response counter-screen activity for D1 modulators. shares compounds with D1 allo mod. 63% of 2,200 active. luminescence at 10 µM. HEK293 D1 CRE-luciferase, isoproterenol EC30 counter-screen; active compounds read high. AID 647;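 active = luminescence in either replicate above plate mean of wells with a partly effective reference agonist dose plus 3 SD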;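 also: isoproterenol raises cAMP through native beta-adrenoceptor Gs so signal bypasses D1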
Hits are given with their value. The sample as a whole holds a higher share of hits than the screen did.

For CCc1ccc(N(C(=O)c2snc(C(N)=O)c2N)C(C(=O)NCCC(C)C)c2c[nH]c3ccccc23)cc1 (stereo unspecified) the results were hDAT+cocaine inactive.
Screening COc1ccc2c(c1)C(C)(CCN)C(=O)N2C (stereo unspecified) returned hDAT+cocaine inactive.
`CCCCCn1c(SCCc2ccccc2)nc2c1c(=O)[nH]c(=O)n2C` gave hDAT+cocaine inactive, MMP-13 inhibitor inactive, AP ELISA ortho inactive, Calb biofilm kill inactive, D1 allo mod 5.5, D1 mod confirm 12580, D1 ag no DA inactive and Isoprot counter 4052.
C#CCOCCOCCOCCNc1nc(N2CCN(C(=O)C([C@@H](C)CC)n3cc(C(N)Cc4ccc(O)cc4)nn3)CC2)nc(N2CCN(C(=O)[C@H](CCC(=O)O)n3cc(C(N)Cc4ccc(O)cc4)nn3)CC2)n1 (stereo partly specified) was read as hDAT+cocaine inactive.
`c1csc(-c2nc3nc4ccccc4nc3n2Cc2ccc3c(c2)OCO3)c1` gave hDAT+cocaine inactive, MMP-13 inhibitor inactive, AP ELISA ortho inactive, Calb biofilm kill inactive, D1 allo mod 8.9, D1 mod confirm 10488, D1 ag no DA inactive and Isoprot counter 3304.
Screening Clc1ccc(Cn2ncc3c(N4CCOCC4)ncnc32)cc1 returned hDAT+cocaine inactive, MMP-13 inhibitor inactive, AP ELISA ortho inactive, Calb biofilm kill inactive and D1 allo mod inactive.
Screening COC(=O)c1ccc(OCC(O)CN2C(=O)NC(C)(C)C2=O)cc1 (stereo unspecified) returned hDAT+cocaine inactive, MMP-13 inhibitor inactive, AP ELISA ortho inactive, Calb biofilm kill inactive, D1 allo mod 5.78, D1 mod confirm 6500 and Isoprot counter inactive.
For CCOC(=O)C[C@H]1c2ccccc2S(=O)(=O)N1c1ccccc1 the results were hDAT+cocaine inactive.
Screening CCCCOc1ccc(-c2nc(=S)[nH][nH]2)cc1 returned hDAT+cocaine inactive and Calb biofilm kill inactive.
Screening O=C1COc2ccccc2N1Cc1ccccc1Cl returned hDAT+cocaine inactive, MMP-13 inhibitor inactive, AP ELISA ortho inactive, Calb biofilm kill inactive, D1 allo mod 4.9, D1 mod confirm 7968, D1 ag no DA inactive and Isoprot counter inactive.
Screening Cc1ccc([N+](=O)[O-])cc1NC(=O)CCCOc1ccccc1 returned hDAT+cocaine inactive.
`O=C(Nc1ccc2c(c1)OCO2)NC1(C(F)(F)F)Oc2ccccc2O1` gave hDAT+cocaine inactive and Calb biofilm kill inactive.
For CC1CN(c2ncnc3c2oc2ccccc23)CC(C)O1 (stereo unspecified) the results were hDAT+cocaine inactive, MMP-13 inhibitor inactive, AP ELISA ortho inactive, Calb biofilm kill inactive, D1 allo mod 5.6, D1 mod confirm 12424, D1 ag no DA inactive and Isoprot counter 3752.
`COc1ccc(NC(=O)c2cccs2)cc1OC` gave hDAT+cocaine inactive, MMP-13 inhibitor inactive, AP ELISA ortho inactive, Calb biofilm kill inactive, D1 allo mod 8, D1 mod confirm 13868, D1 ag no DA inactive and Isoprot counter 3488.
For COc1ccc(Nc2ncc3c(n2)CC(c2ccc(C)cc2)CC3=O)cc1 (stereo unspecified) the results were hDAT+cocaine inactive and Calb biofilm kill inactive.
`CCOc1ncccc1C(=O)Oc1ccc2c(c1)OCO2` gave hDAT+cocaine inactive, MMP-13 inhibitor inactive, AP ELISA ortho inactive, Calb biofilm kill inactive, D1 allo mod 3.2, D1 mod confirm 8328, D1 ag no DA inactive and Isoprot counter 2964.
Cc1nnc2c(NC(C)C)nc3ccccc3n12 was read as hDAT+cocaine inactive, MMP-13 inhibitor inactive, Calb biofilm kill inactive, D1 allo mod 16, D1 mod confirm 12020, D1 ag no DA inactive and Isoprot counter 3848.
For Cc1csc2c(C#N)c(=O)c3c(n12)CCC3 the results were hDAT+cocaine inactive, MMP-13 inhibitor inactive, AP ELISA ortho inactive, Calb biofilm kill inactive, D1 allo mod 4.4, D1 mod confirm 6564, D1 ag no DA inactive and Isoprot counter inactive.
Screening CSc1c(C#N)c(N)c(C#N)c2c1COC(C)(C)C2 returned hDAT+cocaine inactive, MMP-13 inhibitor inactive, AP ELISA ortho inactive, Calb biofilm kill inactive, D1 allo mod 24.5, D1 mod confirm 28108, D1 ag no DA inactive and Isoprot counter 6432.
For CCC1S/C(=C(\C#N)C(N)=O)N(c2ccc(F)cc2)C1=O (stereo unspecified) the results were hDAT+cocaine inactive, MMP-13 inhibitor inactive, AP ELISA ortho inactive, Calb biofilm kill inactive, D1 allo mod 5, D1 mod confirm 9908 and Isoprot counter 2824.
`COc1ccc(-n2ncc3c(N4CCN(c5cccc(C)c5C)CC4)ncnc32)cc1` gave MMP-13 inhibitor inactive, AP ELISA ortho inactive, Calb biofilm kill inactive and D1 allo mod inactive.
For O=C(C1CC1)N1CCc2cc(S(=O)(=O)N3CCCc4ccccc43)ccc21 the results were hDAT+cocaine inactive, MMP-13 inhibitor inactive, AP ELISA ortho inactive, Calb biofilm kill inactive and D1 allo mod inactive.
Screening N#CCCSc1ncnc2c1oc1ccccc12 returned hDAT+cocaine inactive, MMP-13 inhibitor inactive, AP ELISA ortho inactive, Calb biofilm kill inactive, D1 allo mod 5.4, D1 mod confirm 14144, D1 ag no DA inactive and Isoprot counter 3796.
For CCOc1ncnc2c1oc1nc(CC(C)C)c3c(c12)CC(C)(C)OC3 the results were hDAT+cocaine inactive and Calb biofilm kill inactive.
For O=C1CC(N2CCN(c3cccc(C(F)(F)F)c3)CC2)C(=O)N1c1ccccc1 (stereo unspecified) the results were hDAT+cocaine inactive, MMP-13 inhibitor inactive, AP ELISA ortho inactive and D1 allo mod inactive.
`COc1ccc(CCn2c(N)c(C#N)c3nc4ccccc4nc32)cc1OC` gave hDAT+cocaine inactive, MMP-13 inhibitor inactive, AP ELISA ortho inactive, Calb biofilm kill inactive and D1 allo mod inactive.
Screening O=C(C1CC1)N1CCc2cc(S(=O)(=O)N(CCO)Cc3ccccc3)ccc21 returned hDAT+cocaine inactive, MMP-13 inhibitor inactive, AP ELISA ortho inactive, Calb biofilm kill inactive, D1 allo mod 4.2, D1 mod confirm 15244, D1 ag no DA inactive and Isoprot counter 3736.
Screening COCCN1CCn2c(nc3cc(NC(=O)c4cccs4)ccc32)C1 returned hDAT+cocaine inactive and Calb biofilm kill inactive.
For O=C(OCCCCN1C(=O)c2ccccc2C1=O)c1n[nH]c2ccccc12 the results were hDAT+cocaine inactive, MMP-13 inhibitor inactive, AP ELISA ortho inactive, Calb biofilm kill inactive, D1 allo mod 5.1, D1 mod confirm 7836, D1 ag no DA inactive and Isoprot counter inactive.
`COc1ccc(-c2nnn(CC(=O)N(C3CCCC3)C(C)C(=O)NC3CCCC3)n2)cc1OC` (stereo unspecified) gave hDAT+cocaine inactive, MMP-13 inhibitor inactive, AP ELISA ortho inactive, Calb biofilm kill inactive, D1 allo mod 3.6, D1 mod confirm 6476 and Isoprot counter inactive.
